Laboratory results taken from ChEMBL document CHEMBL4513216, “Probing the Open Global Health Chemical Diversity Library for Multistage-Active Starting Points for Next-Generation Antimalarials” (ACS Infect Dis, 2020).

Assay: Toxicity liver stage against HepG2, at 10uM
Assay type: cell-based
Set-up: test concentration 10 uM, cell line HepG2-A16-CD81EGFP
Conditions: human, HepG2-A16-CD81EGFP cells; read-out: INHIBITION
Summary of the method: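 Uninfected HepG2-A16-CD81EGFP cells, 3 × 10^3 per well, 1536-well, plated on prespotted compound at 10 μM final, parasite-free screening media added to match infected plates; puromycin 10 μM positive, DMSO 0.5% negative; run in parallel with 48 h PbLuc assay at 37 °C, 5% CO2; viability by CellTiter-Glo luminescence, normalized to controls.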

| Structure (SMILES) | cytotoxicity at 10 µM [%] |
| --- | --- |
| CCc1ccc(-c2cn3c(C(=O)N[C@H](C(N)=O)[C@@H](C)O)csc3n2)cc1 | 7.69 |
| COCC(=O)N1CCN(Cc2csc(-c3ncccn3)n2)CC1 | -11.3 |
| NC(=O)CN1CCN(C(=O)c2cc(Cl)cc3cccnc23)CC1 | -9.19 |
| CN(C)c1cc(C(=O)N2CCCN(Cc3nccn3C)CC2)ccn1 | -1.56 |
| CC(C)c1cnc(CN(C)C2CCN(CCn3cc(C#N)cn3)C2)o1 (stereo not given) | -4.98 |
| COCCN1C[C@@H]2CC[C@H]1CN(CC(=O)Nc1ccn(C)n1)C2 | -8.39 |
| Cc1cccc2c1N(C)C(=O)C21CC(=O)Nc2c1cnn2C(C)(C)C (stereo not given) | -1.65 |
| Cc1cnn(CCNCC(O)COc2ccc(F)cc2)c1 (stereo not given) | -1.76 |
| O=C(NCc1ccccc1CN1CCCCCC1)Nc1nncs1 | 4.22 |
| CN(C)CCN1C(=O)CCC12CCN(Cc1cccs1)CC2 | 3.88 |
| CNC(=O)[C@@H](c1ccccc1OC)N1CCC[C@H]1C(=O)NCCN(C)C | -5.12 |
| Cc1cc(C(=O)NC(C)Cc2ccc(N(C)C)cc2)n(C)n1 (stereo not given) | 1.19 |
| Cc1cc(C)n(CC(C)NCCn2nc(C)c(Cl)c2C)n1 (stereo not given) | -5.44 |
| CNc1cc(C2CCCN(S(=O)(=O)c3cn[nH]c3)C2)ccn1 (stereo not given) | -24 |
| Cc1c[nH]c(CN2CCCCC2CCn2ccnc2C)c(C)c1=O (stereo not given) | 0.585 |
| C[C@H]1C[C@H]2CN(C(=O)c3cccc4c3OCCO4)CC[C@H]2O1 | -0.91 |
| CC(C)(C)c1cn(C[C@H]2CC3CCN2C[C@@H]3C(=O)N2CCOCC2)nn1 (stereo not given in full) | -3.37 |
| CC(C)c1nnc2n1CCN(C(=O)c1ccc(OCC3CC3)nc1)C2 | -0.556 |
| CN(C)Cc1cncc2c1CCN(CC(=O)N(C)C)C2 | -99.4 |
| c1cncc(CN2CC[C@@H]3[C@@H]2CCN3Cc2ccc3c(c2)OCO3)c1 | -3.04 |
| CCS(=O)(=O)N1CCC(C(=O)NC(Cc2ccsc2)c2nccs2)CC1 (stereo not given) | -2.72 |
| Cc1ccc2cc(CNCCN3CCCC3)c(=O)[nH]c2c1 | -1.89 |
| Cc1cc(C)n(CCCNC(=O)C(C)NC(=O)c2ccccc2Cl)n1 (stereo not given) | -0.136 |
| C[C@@H]1CN(Cc2nnc(-c3cccnc3)o2)CC[C@]1(C)O | 10.1 |
| Cc1noc(C)c1S(=O)(=O)NCC(O)c1ccc2c(c1)CCO2 (stereo not given) | 0.407 |
| COc1ccc(C)cc1CCNS(C)(=O)=O | 2.39 |
| Cc1cc(CNCC2(O)CCCN(CCCc3ccccc3)C2=O)n[nH]1 (stereo not given) | -2.4 |
| CC(C)c1noc(OCc2cccc(S(=O)(=O)N(C)C)c2)n1 | -45.9 |

| Structure (SMILES) | cytotoxicity at 10 µM [%] |
| --- | --- |
| COC(=O)CCNC(=O)c1nnn(-c2ccc(F)cc2)c1C1CC1 | -12.1 |
| Cc1cc(C)n(CC2CCCN2C(=O)c2ccc(NC3CC3)nc2)n1 (stereo not given) | 6.53 |
| CC(C)S(=O)(=O)N(C)C(=O)CCc1ccsc1 | 5.2 |
| Cc1cc2ncn(C(=O)N3CCOCC3)c2cc1C | -1.45 |
| Cc1cccc(NC(=O)C2CSCN2C(=O)c2cnccn2)c1C (stereo not given) | -0.691 |
| O=C1C[C@@H]2CC[C@H](CN1)N2C(=O)CCc1ccsc1 | -6.06 |
| CN1N=C(C(=O)N2CCCN(c3ncccc3C#N)CC2)CCC1=O | -1.8 |
| Cc1cccc(CS(=O)(=O)CC(=O)N(C)Cc2ccccc2F)c1 | -2.71 |
| Nc1nc2cn(C3CCCC3)c(=O)c-2c[nH]1 | -14.5 |
| CN(C)C(=O)c1ccc2c(c1)N(C)C(CC(=O)NCCOCCO)CO2 (stereo not given) | -7.96 |
| CN(Cc1nccs1)c1nc(-c2ccccn2)nc2c1CCNCC2 | -14 |
| COc1ccc(Cl)cc1S(=O)(=O)N1C[C@H]2CC[C@@H](C1)N(C)C2=O | 3.98 |
| COc1cccc(S(=O)(=O)NC(=O)COC2CCCC2)c1 | -7.1 |
| COc1ccc(CNCc2ccnc(N3CCCCC3)c2)cc1OC | 0.222 |
| CCS(=O)(=O)N1CCc2c(cccc2NCc2nc(C)c(C)o2)C1 | -46.9 |
| CS(=O)(=O)CCCC(=O)N1CCN(CC2CC2)c2ccccc21 | -3.2 |
| CC(OCC1CC1)C(=O)Nc1ncccc1I (stereo not given) | 12.1 |
| Cc1cc(C(=O)N2CCCC3(COCCN(c4ncccn4)C3)C2)[nH]n1 (stereo not given) | -3.58 |
| CCn1c(N)nc2cc(C(=O)N3CCN(c4ccncc4)CC3)cnc21 | -8.3 |
| CCn1cc(C(=O)N2C[C@H]3CC(Oc4ccccc4)C[C@H]3C2)cn1 (stereo not given in full) | 5.75 |
| Cc1cc(CN2CCN(Cc3ccc(C#N)cc3OC(F)F)CC2)no1 | 1.81 |
| Cc1ccc(NC(=O)N(C)Cc2cnn(C)c2)cc1OCC(F)F | -0.243 |
| O=C1CC(N(C(=O)c2ccc(Oc3ccccc3)cc2)C2CC2)C(=O)N1 (stereo not given) | -2.94 |
| O=C(N[C@@H]1CN(Cc2cccc3[nH]ccc23)C[C@H]1O)c1cscn1 | -2.86 |
| Cc1nn(C)c(C)c1CN1CCCC1c1nccc(CN(C)C)n1 (stereo not given) | -28.1 |
| O=C(NC1CCS(=O)(=O)c2ccccc21)c1sccc1C1CC1 (stereo not given) | 3.63 |
| COc1ccc(N2CCOCC3(CCCN(c4cnccn4)C3)C2)cc1 (stereo not given) | 4.29 |
